# RGS4 block: RGS4 inhibitors, primary screen, cell-based, HEK293 M3R inducible RGS4, calcium flux | Regulator of G-protein signaling 4 (Homo sapiens), P49798 | Fluo-4 calcium flux; hits give high values; triggered by carbachol at its EC20 | B-score at 10 µM | 310,000 compounds, 0.45% hits;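 active = B-score, a plate-corrected calcium signal, over three deviations above library mean, with baseline fluorescence within five deviations of library mean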;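 also: RGS4 expression induced by doxycycline in cells with stable M3 receptor; B-score is computed from the integrated fluorescence ratio over baseline after carbachol; higher B-score means a larger calcium signal and so more RGS4 inhibition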
# Target sequence (P49798 whole entry, looked up): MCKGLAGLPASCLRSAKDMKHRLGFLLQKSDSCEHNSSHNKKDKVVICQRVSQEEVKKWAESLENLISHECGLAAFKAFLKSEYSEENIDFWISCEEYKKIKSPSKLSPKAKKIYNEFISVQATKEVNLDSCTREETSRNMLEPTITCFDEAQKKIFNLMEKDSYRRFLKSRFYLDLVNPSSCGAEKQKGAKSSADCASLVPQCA
# RGS4 act: RGS4 potentiators or activators, primary screen, cell-based, HEK293 M3R inducible RGS4, calcium flux. 310,000 compounds, 0.92% hits. carbachol calcium flux Fluo4; hits give low values. B-score at 10 µM;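 active = B-score of the integrated calcium signal more than 4 SD below the library mean, with starting fluorescence not abnormally high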;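 also: negative B-score means reduced calcium response which marks RGS4 activation or potentiation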
#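 Detection: kinetic calcium fluorescence imaging with Fluo4-AM dye, 2 µM / Material: HEK293 cells with stable M3R and inducible RGS4 / Schedule: recording 10 s baseline at 1 Hz, 100 s post-agonist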
# MrgX1 agonist: agonists of human MrgX1 receptor, primary screen, HEK293 cells, Fluo-4 calcium flux; Mas-related G-protein coupled receptor member X1 (Homo sapiens), Q96LB2; Fluo-4 calcium fluorescence, agonist mode; hits give high values; B-score at 10 µM; 310,000 compounds, 0.44% hits; AID 588627, 2011;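 active = calcium response B-score plate-corrected fluorescence ratio at least 3 library SD, with starting fluorescence B-score inside 5 SD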
# Target sequence (Q96LB2 whole entry, looked up): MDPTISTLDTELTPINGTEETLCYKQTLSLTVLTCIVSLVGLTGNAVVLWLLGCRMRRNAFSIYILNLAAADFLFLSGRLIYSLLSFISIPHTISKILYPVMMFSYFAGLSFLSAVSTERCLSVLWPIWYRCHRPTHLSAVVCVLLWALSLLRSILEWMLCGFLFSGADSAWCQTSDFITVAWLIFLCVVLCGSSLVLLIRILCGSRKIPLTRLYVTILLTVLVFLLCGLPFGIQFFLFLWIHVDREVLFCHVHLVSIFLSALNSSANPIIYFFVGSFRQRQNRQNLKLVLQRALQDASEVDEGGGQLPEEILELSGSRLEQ
#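 times = overnight plating, then 30 min 37 °C plus 30 min room-temperature dye loading | assay system = stable human MrgX1 HEK293 cell line | input = fifteen thousand cells per well | signal = kinetic calcium dye fluorescence, Fluo-4 NW | dosing = compound delivered in addition one of three | read-out = B-scored fluorescence response ratio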
# MrgX1 antagonist: antagonists of human MrgX1 receptor, primary screen, HEK293 cells, Fluo-4 calcium flux; Mas-related G-protein coupled receptor member X1 (Homo sapiens), Q96LB2; BAM8-22 antagonism; hits give low values; B-score at 10 µM; 310,000 compounds, 1.3% hits;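 active = calcium-response B-score plate-corrected more than 3 library SD below zero, starting fluorescence within 5 deviations, no agonist response on first addition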;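 also: peak minus trough fluorescence over baseline after final BAM8-22 challenge near maximal dose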
# MrgX1 PAM: positive allosteric modulators of MrgX1, primary screen, HEK293 cells, Fluo-4 calcium flux | Mas-related G-protein coupled receptor member X1 (Homo sapiens), Q96LB2 | FDSS; hits give high values | B-score at 10 µM | 310,000 compounds, 0.63% hits;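 active = plate-corrected calcium response at least 3 library SD above typical, normal starting fluorescence, not activating the receptor alone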;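 also: compound read alongside a low EC10 to EC30 dose of BAM8-22 agonist; peak minus trough fluorescence over baseline measured at the second addition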
# RGS4 inh valid: enhanced carbachol calcium response, M3R/RGS4 cells, RGS4 inhibitor project, cell-based, validation screen, HEK293 M3R/RGS4, calcium flux; shares compounds with RGS4 block; carbachol calcium Fluo-4 fluorescence; carbachol added at its EC20; 0 = buffer wells, 100 = carbachol control; calcium response, % at 10 µM; 1,700 compounds, 65% hits;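 active = duplicate-averaged calcium response above the buffer-only control mean plus 5 SD of those controls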;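 also: integrated fluorescence ratio F max minus min over baseline F0; higher response in RGS4-induced cells means RGS4 inhibition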
# RGS4 uninduced: carbachol calcium response in non-induced M3R cells, confirmation, counter-screen for RGS4 inhibitor project, cell-based, HEK293 M3R; shares compounds with RGS4 block; activity (percent), % at 10 µM; 1,900 compounds, 20% hits; AID 493000, 2010; carbachol calcium Fluo-4; submaximal (EC20) carbachol stimulus; buffer wells 0%, carbachol control wells 100%; call rule not given here;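 also: RGS4 induction absent so cells express M3R without RGS4; higher means more calcium signal and flags a non-specific hit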
# M3R basal Ca ctr: second counter-screen for RGS4 inhibitors: non-induced cells without carbachol. shares compounds with RGS4 block. HEK293 M3R/RGS4 non-induced, Fluo-4 calcium, no carbachol; normalised: buffer wells 0%, carbachol wells 100%. calcium response (agonist-mode artifact), % at 10 µM. 1,900 compounds, 22% hits;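 active = duplicate-averaged calcium rise in uninduced cells above buffer wells' mean plus 5 SD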
# * = called active by the depositor; i = inactive; . = no result given. An excerpt weighted towards active compounds, which were near 3.5% of everything screened.
SMILES,RGS4 block,RGS4 act,MrgX1 agonist,MrgX1 antagonist,MrgX1 PAM,RGS4 inh valid,RGS4 uninduced,M3R basal Ca ctr
CCCC(=O)Nc1cccc(NC(=O)c2ccc3c(c2)OCCO3)c1,i,i,i,i,i,.,i,i
COc1ccc([N+](=O)[O-])cc1NC(=O)C(C)OC(=O)c1cccnc1 (stereo not given),i,i,i,i,i,.,.,.
C=CCOc1nc2sc(C)c(C)c2c(=O)n1-c1ccccc1,6*,i,i,i,i,i,i,i
CN1CCN(C2=C(NS(=O)(=O)c3cccs3)C(=O)c3ccccc3C2=O)CC1,i,i,i,i,i,.,.,.
CCOC(=O)[C@@H]1[C@H]2COc3cc(OC)ccc3[C@@H]2N2C(=O)N(c3cccc(Cl)c3)C(=O)[C@@]12C,i,i,i,i,i,i,i,i
C[C@@H]1NC(=O)c2cc([N+](=O)[O-])cc(I)c2OCC[C@@H](C(=O)NC(CC(=O)O)C(N)=O)NC(=O)[C@H](CCC(=O)O)NC1=O (stereo not given in full),.,.,i,i,i,.,.,.
CN1CCCN(C(=O)CSc2ccccc2)CC1,i,i,i,i,i,.,.,.
N#Cc1c(NC(=O)CSc2ncn[nH]2)sc2c1CCCCC2,i,i,i,i,i,.,i,i
O=[N+]([O-])/C=C/c1cn(Cc2ccc(F)cc2)c2ccccc12,6*,i,i,i,7.4*,42%*,i,68%*
O=C(O)c1ccc(N2CCN(c3ccc(Cl)cc3)CC2)c([N+](=O)[O-])c1,5*,i,i,i,i,7.5%*,i,i
COc1ccc(/C=C2/S/C(=N/S(=O)(=O)Cc3ccccc3)NC2=O)cc1OC,7.8*,i,i,i,i,20%*,48%*,i
Cc1ccc(S(=O)(=O)N2CCOCC2)cc1C(=O)NC1CCSc2ccccc21 (stereo not given),i,i,i,i,i,.,.,.
O=C(NCC1CCCO1)c1sc(=S)n2c1[nH]c(=O)c1ccc(C(=O)N3CCCCC3)cc12 (stereo not given),i,i,i,i,i,.,.,.
N=C1/C(=C/c2cccn2Cc2ccc(Cl)cc2)C(=O)N=C2SC=CN12,8.4*,i,i,i,i,5.0%*,i,i
Cc1nc(-c2ccccc2)sc1C(=O)/C=C/c1ccc(Cl)cc1,12*,i,i,i,i,7.5%*,30%*,16%*
Cn1ccnc1Sc1ccc(C(N)=O)cc1[N+](=O)[O-],i,i,i,i,i,.,.,.
Cc1cc(NC(=O)CNCC(c2ccccc2)N(C)C)c([N+](=O)[O-])cc1C (stereo not given),i,i,i,i,i,.,.,.
CC(=O)NCCN=C(C)c1sc2ccccc2c1O,i,i,i,i,i,.,.,.
CCCC(=O)OCCNc1cc(Sc2nc3ccccc3[nH]2)c2nonc2c1[N+](=O)[O-],i,i,i,i,i,.,i,14%*
c1ccc(-c2csc(Nc3ccccn3)n2)cc1,i,i,i,i,i,i,i,i
O=C(/C=C/c1cccc([N+](=O)[O-])c1)c1cccs1,4.8*,i,35*,i,i,i,i,i
c1ccc(-c2nnc(C3CC(c4ccncc4)=NO3)o2)cc1 (stereo not given),i,i,i,i,i,.,.,.
CC1CC(C)(C)NC(=S)N1CC(=O)NCc1ccc2c(c1)OCO2 (stereo not given),i,i,i,i,i,.,.,.
Nc1c(C(=O)N2CCOCC2)sc2nc(N3CCOCC3)c3c(c12)CCCC3,i,i,i,i,i,.,.,.
O=[N+]([O-])/C=C/c1cn(Cc2ccccc2)c2ccccc12,16*,i,i,i,i,35%*,i,88%*
SMILES,RGS4 block,RGS4 act,MrgX1 agonist,MrgX1 antagonist,MrgX1 PAM,RGS4 inh valid,RGS4 uninduced,M3R basal Ca ctr
O=C(NCCCN1CCOCC1)c1ccccc1N1C(=O)[C@@H]2Cc3c([nH]c4ccccc34)C(c3ccc(F)cc3)N2C1=O (stereo not given in full),i,i,i,i,i,.,.,.
Cc1nonc1CC(=O)NC1CCCc2c1cnn2-c1ccc(F)cc1F (stereo not given),i,i,i,i,i,.,.,.
CC(=O)c1cc(CN2CCC(n3nccc3NC(=O)c3ccccc3)CC2)cs1,i,i,i,i,i,.,.,.
COc1ccccc1CN(Cc1cc2cc3c(cc2[nH]c1=O)OCCO3)Cc1nnnn1Cc1ccco1,19*,i,i,i,i,7.5%*,i,12%*
O=C1C=CC(=O)N1c1ccc(O)cc1,14*,i,i,i,i,75%*,72%*,14%*
O=C1N2CCCc3cccc(c32)C12Nc1ccccc1S2 (stereo not given),i,i,.,.,.,.,.,.
CCC(CC)CN1CCN=C1Nc1ccccc1,.,.,i,i,i,.,.,.
N#C/C(=C/c1cccc(O)c1)C(=O)NCc1ccc(Cl)cc1,5.9*,i,i,i,i,80%*,73%*,i
OCc1ccc(-c2nn(Cc3ccccc3)c3ccccc23)o1,5.1*,i,i,i,i,6.0%*,i,i
COc1ccccc1/C=C/CN1CCCC(CCC(=O)NCc2ccc(F)c(F)c2)C1 (stereo not given),i,i,i,i,i,.,.,.

# From PubChem BioAssay
